# Compound activity: PubChem BioAssay, several laboratories
# Most compounds without a hit are left out; they make up all but 5.8% or so of the library.
# NCF1 inh: p47phox (human) inhibition; p47phox/p22phox peptide binding, fluorescence polarization, 2 h; inhibition, % at 24.7 µM; 220,000 compounds, 0.53% hits; AID 1274;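 active = inhibition above about 30%, limit read from the data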;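 also: 0% = p47phox with labelled peptide and 100% = labelled peptide alone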
# 14-3-3 Bad inh: disrupts binding of bovine 14-3-3 zeta to phospho-Bad peptide. TR-FRET 14-3-3zeta/Dy647-pBad peptide displacement, 1 h. inhibition, % at 21.7 µM. P63103. 220,000 compounds, 0.71% hits;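 active = inhibition above about 70%, limit read from the data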;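 also: 0% = full 14-3-3 plus peptide FRET controls and 100% = background without 14-3-3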
# Target sequence (P63103 whole entry, looked up): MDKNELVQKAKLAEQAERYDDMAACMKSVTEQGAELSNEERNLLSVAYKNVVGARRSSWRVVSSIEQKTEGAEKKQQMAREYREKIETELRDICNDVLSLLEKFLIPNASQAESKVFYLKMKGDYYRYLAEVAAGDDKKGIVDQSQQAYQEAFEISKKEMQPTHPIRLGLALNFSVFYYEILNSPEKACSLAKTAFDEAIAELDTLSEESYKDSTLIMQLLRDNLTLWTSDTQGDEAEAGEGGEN
# KCC2 mod: modulators of human KCC2 chloride dependent transport; Q9H2X9; KCC2 cells, thallium flux FluoZin-2 fluorescence; B-score of Tl+ flux slope (higher = more flux/activation; lower = inhibition) at 10 µM; 190,000 compounds, 2.2% hits; AID 1456;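 active = thallium flux slope and its plate-corrected score both differing from the plate sample mean at a set confidence after two filtering rounds, in either direction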;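 also: slope of fluorescence scaled to starting intensity during 10 to 20 s after thallium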
# ROMK primary: modulators of human ROMK potassium channel; P48048; Tet-inducible ROMK, thallium flux fluorescence; actives lie on both sides; B-score at 10 µM; 130,000 compounds, 2% hits; AID 1918;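 active = signal ratio slope over the read window, or its plate-corrected B-score, at least 3 SD from the plate mean, either direction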;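 also: B-score of the F/F0 ratio slope over 7 to 12 s after thallium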
# Target sequence (P48048 whole entry, looked up): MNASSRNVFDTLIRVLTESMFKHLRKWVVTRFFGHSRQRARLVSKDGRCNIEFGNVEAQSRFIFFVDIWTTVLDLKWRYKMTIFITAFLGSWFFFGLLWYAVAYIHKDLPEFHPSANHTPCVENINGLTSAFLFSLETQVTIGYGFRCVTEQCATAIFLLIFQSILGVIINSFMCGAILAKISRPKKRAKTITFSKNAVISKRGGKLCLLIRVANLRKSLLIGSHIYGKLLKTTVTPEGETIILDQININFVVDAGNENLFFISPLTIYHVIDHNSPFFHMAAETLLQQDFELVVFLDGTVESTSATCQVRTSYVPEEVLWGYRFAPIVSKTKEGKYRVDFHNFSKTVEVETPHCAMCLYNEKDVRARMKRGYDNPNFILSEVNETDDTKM
# RBBP9 inhibitor: inhibitors of human serine hydrolase RBBP9; O75884; inhibition, % at 7.94 µM; 220,000 compounds, 0.2% hits; recombinant RBBP9, FP-Rh probe fluorescence polarization; AID 1515;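 active = inhibition above the campaign mean of all tested compounds plus 3 SD, cut at about 14% in these data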;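 also: plate controls were DMSO wells with RBBP9 for no effect and wells lacking RBBP9 protein for full effect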
#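 system = RBBP9 protein | input = RBBP9 at 2.5 µM in dispensed solution, before mixing | measured by = fluorescence polarization (mP), excitation 525 nm, emission 598 nm | incubation = enzyme-compound preincubation 30 min, then probe labeling 45 min, 25 °C | buffer or medium = Tris-NaCl-Pluronic buffer, pH 8.0 | compound = single dose 7.94 µM | also added = FP-Rh probe, 375 nM dispensing solution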
# WT yeast gro inh: growth inhibition of WT yeast, mitochondrial fusion screen. mitochondrial fusion phenotypic screen, WT strain. inhibition, % at 10 µM. 190,000 compounds, 2.1% hits. AID 1362; in the data active = inhibition above about 58%; tested in S. cerevisiae
# ROMK hit retest: confirmation of human ROMK potassium channel modulators | shares compounds with ROMK primary | ROMK thallium flux, fluorescence ratio; active compounds read low | normalized thallium flux (F/F0 slope) at 10 µM | 3,000 compounds, 54% hits;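 active = Flux at 10 µM at least 3 SD below or above vehicle control mean in one or both replicates; inconclusive = no clear call, values can overlap the other calls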
# * hit, by the source's call; ? = inconclusive; / = no result given.
SMILES,NCF1 inh,14-3-3 Bad inh,KCC2 mod,ROMK primary,RBBP9 inhibitor,WT yeast gro inh,ROMK hit retest
CC(=O)N1CCN(c2ccccc2NC(=O)COc2cc(C)ccc2C(C)C)CC1,-2.4,-14.2,/,/,-2.6,9.6,0.0776
CC(C)C(c1nnnn1Cc1ccc(F)cc1)N1CCN(C2CCCCC2)CC1 (stereo not drawn),-4.6,-3.8,/,-4.95*,1.6,-16.3,0.0607*
COc1cc(OC)c(C(=O)OC(C)C(=O)Nc2cccc(C(F)(F)F)c2)cc1OC (stereo not drawn),6.3,-12.2,1.24,-1.7,-9.4,-4.8,/
CC1C/C(=C/c2ccncc2)C(=O)/C(=C/c2ccncc2)C1 (stereo not drawn),-2.2,-12.9,-1.21,-1.8*,-3.2,76.9*,0.0501*
COc1ccc(/C=c2\s/c(=C/C(=O)c3ccc(C)cc3)[nH]c2=O)cc1OC,-36.9,6.1,0.623,/,-56.6,-6.1,/
O=C1CSC(c2ccccc2Cl)N1 (stereo not drawn),4.5,-4.5,0.536,3.45*,-1.2,-5.8,0.0888
COc1cccc(/C=C/C(=O)c2c(O)cc(C)oc2=O)c1O,-13.3,-4.4,-0.635,-5.86*,-4.2,-39.3,0.0567*
Cc1cc(Cl)ccc1NC(=S)N1CCN(Cc2ccc3c(c2)OCO3)CC1,2.9,-1.1,-0.116,-0.451,-9.8,56.1,/
Cc1cc(C)c(NC(=O)CS(=O)CC(=O)Nc2ccc(F)cc2F)c(C)c1 (stereo not drawn),-8.5,1.4,-0.189,/,-7.1,/,/
COc1ccc(-c2cc(C(=O)Nc3cc(C)nn3-c3ccccc3)no2)cc1OC,-17.1,-13.8,0.221,3.69*,-1.4,23.1,0.0766
COc1ccccc1NC(=O)CSc1nnc2ccc(-c3cccnc3)nn12,2.1,-15.1,-1.01,-0.271,-6.2,-10.6,/
Cc1ccc(/C=C/C(=O)O)cc1S(=O)(=O)N1CCCCC1,-2.1,-12.7,0.00633,/,-6.6,/,/
CC(C)(C)NC(=O)CN(C(=O)CN1C(=O)C(=O)c2ccccc21)C(C)(C)C,-0.7,-1.1,0.12,-1.19,-7.4,4.5,/
COC(=O)COc1ccc(-c2ccc(F)cc2)cc1C=O,-8.3,-0.1,-0.588,4.67*,0.7,17.7,?
Cc1ccc(C(C)C)c(OCC(=O)Nc2ccccc2N2CCN(C)CC2)c1,-10.1,1.9,1.86,-2.88*,1.5,-29.1,0.066*
CCN1Cc2c(/C=C/c3ccccc3)nc3ccc(OC)cc3c2N(c2cccc(Cl)c2)C1,-41.3,1.9,-1.01,/,-17.7,/,/
CCC1Oc2ccc(C)cc2N(CC(=O)N(Cc2cccnc2)Cc2cccc(F)c2)C1=O (stereo not drawn),-3.4,-4.0,-0.765,/,5.1,-10.6,/
Cc1cccc(Nc2nc3c(S(=O)(=O)c4ccccc4)nnn3c3ccccc23)c1,-5.8,22.5,0.748,0.00999,-6.8,5.5,0.0816
CCOC(=O)N=Nc1c(O)n(CC(=O)OC)c2ccccc12,7.4,-1.4,0.254,-0.0025,-11.4,14.3,/
O=C(CSc1nnc(-c2ccc(S(=O)(=O)N3CCCC3)cc2)n1CC1CCCO1)NC1CC1 (stereo not drawn),-6.0,-2.7,0.333,/,6.3,-7.6,0.0906
CCCCCC(=O)Nc1sc(C)c(C)c1C#N,-9.6,13.5,-0.502,/,-2.5,35.8,/
CCO[C@@H]1OC(C(=O)N2CCN(Cc3ccccc3)CC2)=C[C@H](c2coc3ccccc3c2=O)[C@H]1CCCO,-15.4,3.9,-0.347,/,0.7,9.1,/
CC(=O)N(Cc1ccc(F)cc1)c1cccc(C)c1C,-15.8,-3.9,-1.32,-0.0466,-6.8,-12.7,/
CC(C)C(c1nnnn1Cc1ccc(F)cc1)N1CCN(Cc2ccc3c(c2)OCO3)CC1 (stereo not drawn),-4.2,9.8,/,-2.34*,-4.3,-14.1,0.0544*
CCN(CC)S(=O)(=O)c1ccc(N2CCOCC2)c(NS(=O)(=O)c2ccc(C)c(C)c2)c1,-12.0,-9.9,-0.298,/,-2.2,9.7,/
SMILES,NCF1 inh,14-3-3 Bad inh,KCC2 mod,ROMK primary,RBBP9 inhibitor,WT yeast gro inh,ROMK hit retest
O=C(Nc1cccc(C(F)(F)F)c1)c1cc(-c2cccs2)on1,-9.3,-2.2,-1.04,/,-2.5,-0.9,/
CC(=O)Nc1cccc(/C(C)=N/NC(=O)c2ccc(O)cc2)c1,-9.2,-11.5,0.132,0.0153,-6.6,-11.8,/
CC1CCN(CCCNC(=O)c2ccc(CS(=O)(=O)Cc3ccccc3F)o2)CC1,-43.0,-6.2,0.0708,/,0.7,-2.5,/
CC1(C#CC[N+]2(C)CCCCC2)CCC2C(O1)c1ccccc1OC2(C)C (stereo not drawn),-2.3,41.6,-1.45,-0.151,0.6,-16.5,/
COc1ccc(/C=C2\SC(=O)N(CCC(=O)Nc3ccccc3)C2=O)cc1OC,10.6,-5.1,0.189,/,-7.8,-4.7,/
CCOc1cccc(C(=O)Nc2ccc(N(CC)CC)cc2)c1,-15.0,5.9,0.0396,/,-4.8,7.0,/
O=C(O)c1ccc2c(c1)C1C=CCC1C(c1cc3c(cc1Br)OCO3)N2 (stereo not drawn),-2.2,8.8,/,3.97*,-8.0,35.2,0.0895
Cc1ccc(NC(=O)CN2C(=O)S/C(=C\c3ccc(-c4cccc(C(=O)O)c4C)o3)C2=O)cc1,-37.0,-10.6,-1.45,-0.519,6.4,-6.4,/
COc1ccc(OC)c(C2NC(=S)NC3=C2N2CCC3CC2)c1 (stereo not drawn),-4.0,4.9,-0.851,2.95*,-13.3,2.9,0.0744
Cc1cc(C)nc(SCCn2c(N3CC(C)OC(C)C3)nc3c2c(=O)n(C)c(=O)n3C)n1 (stereo not drawn),-2.7,-10.6,/,/,3.7,-4.4,/
CC(=O)NCCNC(=O)[C@H](Cc1ccccc1)NC(=O)c1cccs1,7.0,-2.3,2.7,2.36*,-3.3,5.0,0.0777
Cc1cc(NC(=O)c2noc3c2CCc2ccccc2-3)n(-c2ccccc2)n1,-8.4,15.3,0.127,/,-7.4,3.4,0.0828
Cc1cccc2sc(N(CCCN(C)C)C(=O)CCc3ccccc3)nc12,-18.5,-3.3,0.633,-2.09*,0.0,91.8,0.0638*
O=C(c1ccc([N+](=O)[O-])cc1)N(Cc1ccc(Br)cc1)N1C(=O)CCCC1=O,-6.8,-6.6,/,-7.31*,-2.0,21.6,0.0366*
Cn1cccc1/C=C1\SC(=S)N(NC(=O)c2ccccc2)C1=O,-23.8,-1.2,-2.65,-2.71*,-8.7,10.1,0.0604*
O=C(Cn1nnc2ccccc21)NNC(=S)NC1CCCCC1,-13.3,-19.4,/,-0.739,-4.1,-8.4,/
O=C(O)c1cc(S(=O)(=O)N2CCOCC2)ccc1N1CCOCC1,-2.3,-7.6,0.0629,-0.0643,0.4,-35.0,/
Cc1ccc(NC(=O)c2nc(C)n(-c3ccc([N+](=O)[O-])cc3)n2)cc1,4.4,-5.9,/,/,5.3,2.7,?
COc1ccc(Nc2nc(NC(C)(C)C)nc(N3CCOCC3)n2)c(OC)c1,8.3,-7.2,-0.615,-0.594,-4.4,37.8,/
COc1ccc(C(=O)COC(=O)c2ccccc2NS(=O)(=O)c2ccc(O)c([N+](=O)[O-])c2)cc1,-7.0,-5.2,-4.18,/,-16.0,/,0.0806
CCC(C)(C)NC(=O)c1cc(S(=O)(=O)N2CCCCC2)ccc1N1CCOCC1,-8.1,-13.6,/,0.00908,-3.9,-7.7,/
